Experimental data taken from PMC9447421 (FASEB BioAdvances, 2022).
Where a name gives a salt, the structure may show the parent alone.

Legend:
[1] = target: T1, A. mexicanus T2R4 (Astyanax mexicanus, UniProt A0A3B1ICP8); assay: Calcium mobilization assay, HEK293T cells stably expressing T2R4; assay type: cell-based
T1 sequence (A0A3B1ICP8 2-338): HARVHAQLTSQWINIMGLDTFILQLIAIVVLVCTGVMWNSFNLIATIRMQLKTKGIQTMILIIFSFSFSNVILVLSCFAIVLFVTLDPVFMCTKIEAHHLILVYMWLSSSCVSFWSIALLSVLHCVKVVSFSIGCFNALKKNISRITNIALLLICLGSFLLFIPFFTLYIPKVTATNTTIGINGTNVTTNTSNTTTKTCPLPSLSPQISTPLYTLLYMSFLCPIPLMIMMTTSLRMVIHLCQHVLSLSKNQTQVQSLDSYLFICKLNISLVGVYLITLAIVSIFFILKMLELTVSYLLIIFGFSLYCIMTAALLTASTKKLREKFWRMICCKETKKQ

[2] = system: hT2R4; details: human T2R4; cited from earlier work
[3] = system: canonical Gβγ‐PLC signaling pathway activated by T2Rs (T2R1); assay type: cell-based, Astyanax mexicanus; details: T2R1 cells; blocker 10 μM, 30 min pretreatment; brine shrimp 5 mg/ml
Summary of the method: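 HEK293T cells stably expressing FLAG-tagged fish T2R1, selected in hygromycin (200 μg/ml). Brine shrimp (300 mg ground food per 10 ml) and blockers prepared in assay buffer (1X HBSS, 20 mM HEPES). Cells loaded with Fluo-4 NW, 35 min at 37°C then 35 min at room temperature. Compounds added robotically on a FlexStation 3. Signal baseline-subtracted against parental HEK293T cells and reported as ΔRFU.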

[4] = system: hT2R1; details: human T2R1; cited from earlier work
[5] = system: hT2R4; details: human T2R4; cited from earlier work; remark: listed apart in the source

## COc1ccc2c(c1)[C@]13CCCC[C@@H]1[C@H](C2)N(C)CC3 [DXM, dextromethorphan]
[1]
  EC50: 1430 µM
[2]
  Activation of hT2R4: does not activate

## COc1ccc2c(c1)CC[C@@H]1[C@@H]2CC[C@]2(C)[C@@H](NCCCCCCN3C(=O)C=CC3=O)CC[C@@H]12 [U73122]
[3]
  Effect of pretreatment on brine shrimp-induced calcium mobilization: significant decrease in calcium mobilization

## COc1ccc2c(c1)CC[C@@H]1[C@@H]2CC[C@]2(C)[C@@H](NCCCCCCN3C(=O)CCC3=O)CC[C@@H]12 [U73343]
[3]
  Effect of pretreatment on brine shrimp-induced calcium mobilization: no significant differences

## O=C1OC2(c3ccccc31)c1ccc(O)c(O)c1Oc1c2ccc(O)c1O [gallein, Gallein]
[3]
  Effect of pretreatment on brine shrimp-induced calcium mobilization: significant decrease in calcium mobilization

## C=C[C@H]1C[N@@]2CC[C@H]1C[C@H]2[C@H](O)c1ccnc2ccc(OC)cc12 [quinine, quinine hydrochloride]
[4]
  Activation of hT2R1: does not activate
[5]
  Effect on hT2R4 expression (pharmacological chaperone): acts intracellularly to enhance hT2R4 expression
